The text below walks through data of the RNAGym collection of RNA variant scans (doi:10.1002/anie.201605470).

B1: Osa-1-4 twister ribozyme (parent)
chain: CCGCCUAACACUGCCAAUGCCGGUCCCAAGCCCGGAUAAAAGUGGAGGGGGCGG

In the data set the parent is B1. Description: self-cleavage, relative activity (ratio to wild type); higher = more cleavage; co-transcriptional. An outline of the steps: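 For each read, cleavage status was taken from whether upstream sequence was present. The reads came from an Oryza sativa twister ribozyme of 54 nucleotides, whose DNA template was synthesised with 97 % wild-type base and 1 % of each other base at the 48 positions downstream of the cleavage site. The template was transcribed in vitro at 37 °C for 2 h with co-transcriptional self-cleavage, and the RNA was reverse-transcribed using a template-switching oligonucleotide, PCR-amplified and deep-sequenced. Relative activity is the fraction cleaved normalised to wild type.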
In the case of CCGCCUAACACUGCCAAUGCCGGUCCCAAGCCAGGAUAAAUGUGGAGGGGGCGG, the self-cleavage is 0.14.
For the variant CCGCCUAACACUGCCAAUGCCGGUCCCAAGCCGGGAUAAAUGUGGAGGGGGCGG, the self-cleavage amounted to 0.1.
For CCGCCUAACACUGCCAAUGCCGGUCCCAAGCCCGGAUAAAUGUGGACGGGGCGG, the self-cleavage came to 0.11.
CCGCCUAACACUGCCAAUGCCGGUCCCAAGCCCGGAUAAAUGUGGAAGGGGCGG: the self-cleavage was determined as 0.27.
Take CCGCCUAACACUGCCAAUGCCGGUCCCAAGCCCGGAUAAAUGUGGAUGGGGCGG: the self-cleavage turned out to be 0.25.
With CCGCCUAACACUGCCAAUGCCGAUCCCAAGCCCGGAUAAAUGUGGAGGGGGCGG, the self-cleavage was 0.62.
With CCGCCUAACACUGCCAAUGCCGCUCCCAAGCCCGGAUAAAUGUGGAGGGGGCGG, the self-cleavage was found to be 0.08.
With CCGCCUAACACUGCCAAUGCCGUUCCCAAGCCCGGAUAAAUGUGGAGGGGGCGG, the self-cleavage stood at 0.09.
Regarding CCGCCUAACACUGCCAAUGCCGGUCCCAAGCCCGGAUAAAUGUGGAGGGGGAGG, the self-cleavage was 1.02.
As to CCGCCUAACACUGCCAAUGCCGGUCCCAAGCCCGGAUAAAUGUGGAGGGGGGGG, the self-cleavage came to 1.05.
As for CCGCCUAACACUGCCAAUGCCGGUCCCAAGCCCGGAUAAAUGUGGAGGGGGUGG, the self-cleavage turned out to be 1.04.
In the case of CCGCCUAACAAUGCCAAUGCCGGUCCCAAGCCCGGAUAAAUGUGGAGGGGGCGG, the self-cleavage worked out at 0.79.
For the variant CCGCCUAACAUUGCCAAUGCCGGUCCCAAGCCCGGAUAAAUGUGGAGGGGGCGG, the self-cleavage turned out to be 0.9.
Consider CCGCCUAACAGUGCCAAUGCCGGUCCCAAGCCCGGAUAAAUGUGGAGGGGGCGG, for which the self-cleavage was 0.45.
Take CCGCCUAACACUGCCAAUGCCGGUCCCAAGCCCGGAUAAAUGUGGAGGGGGCUG: the self-cleavage is 0.36.
With CCGCCUAACACUGCCAAUGCCGGUCCCAAGCCCGGAUAAAUGUGGAGGGGGCCG the figure was 0.11; with CCGCCUAACACUGCCAAUGCCGGUCCCAAGCCCGGAUAAAUGUGGAGGGGGCAG, 0.89; with CCGCCUAACACUGCCAAUGCCGGUCCCAAGCCCUGAUAAAUGUGGAGGGGGCGG, 0.74.
On to CCGCCUAACACUGCCAAUGCCGGUCCCAAGCCCAGAUAAAUGUGGAGGGGGCGG, for which the self-cleavage turned out to be 0.82.
With CCGCCUAACACUGCCAAUGCCGGUCCCAAGCCCCGAUAAAUGUGGAGGGGGCGG the figure was 0.47; with CCGCCUAACACUGCCAAUGCCGGUCCCAAGCCCGGAUAAAUGUGGAGGGGGCGA, 0.98; with CCGCCUAACACUGCCAAUGCCGGUCCCAAGCCCGGAUAAAUGUGGAGGGGGCGC, 0.93.
Take CCGCCUAACACUGCCAAUGCCGGUUCCAAGCCCGGAUAAAUGUGGAGGGGGCGG: the self-cleavage is 0.91.
On to CCGCCUAACACUGCCAAUGCCGGUACCAAGCCCGGAUAAAUGUGGAGGGGGCGG, for which the self-cleavage is 0.1.
Consider CCGCCUAACACUGCCAAUGCCGGUGCCAAGCCCGGAUAAAUGUGGAGGGGGCGG, for which the self-cleavage turned out to be 0.11.
With CCGCCUAACACUGCCAAUGCCGGUCCCAAGCCCGGAUAAAUGUGGAGGGGUCGG, the self-cleavage turned out to be 0.26.
Turning to CCGCCUAACACUGCCAAUGCCGGUCCCAAGCCCGGAUAAAUGUGGAGGGGCCGG, the self-cleavage amounted to 0.1.
As for CCGCCUAACACUGCCAAUGCCGGUCCCAAGCCCGGAUAAAUGUGGAGGGGACGG, the figure is 0.59.
Consider CCGCCUAACACUGCCAAUGCCGGUCCCAAGGCCGGAUAAAUGUGGAGGGGGCGG, for which the self-cleavage amounted to 0.13.
With CCGCCUAACACUGCCAAUGCCGGUCCCAAGACCGGAUAAAUGUGGAGGGGGCGG the figure was 0.04; with CCGCCUAACACUGCCAAUGCCGGUCCCAAGUCCGGAUAAAUGUGGAGGGGGCGG, 0.94; with CCGCCUAACACUGCCAAUGCCGGUCCCAAGCCCGGAUAAAUGUGGAGGGCGCGG, 0.99.
With CCGCCUAACACUGCCAAUGCCGGUCCCAAGCCCGGAUAAAUGUGGAGGGUGCGG, the self-cleavage came out at 1.03.
As for CCGCCUAACACUGCCAAUGCCGGUCCCAAGCCCGGAUAAAUGUGGAGGGAGCGG, the figure is 0.6; as for CCGCCUAACACUGCCAAUGCCGGUCCCAAGCGCGGAUAAAUGUGGAGGGGGCGG, 0.18; as for CCGCCUAACACUGCCAAUGCCGGUCCCAAGCUCGGAUAAAUGUGGAGGGGGCGG, 0.17.
Turning to CCGCCUAACACUGCCAAUGCCGGUCCCAAGCACGGAUAAAUGUGGAGGGGGCGG, the self-cleavage is 0.1.
As for CCGCCUAACACUGCCAAUGCCGGUCCCAAGCCCGGAUAAAUGUGGAGCGGGCGG, the figure is 0.1; as for CCGCCUAACACUGCCAAUGCCGGUCCCAAGCCCGGAUAAAUGUGGAGUGGGCGG, 0.07; as for CCGCCUAACACUGCCAAUGCCGGUCCCAAGCCCGGAUAAAUGUGGAGAGGGCGG, 0.09.
Regarding CCGCCUACCACUGCCAAUGCCGGUCCCAAGCCCGGAUAAAUGUGGAGGGGGCGG, the self-cleavage is 0.07.
As for CCGCCUAGCACUGCCAAUGCCGGUCCCAAGCCCGGAUAAAUGUGGAGGGGGCGG, the figure is 0.41.
Take CCGCCUAUCACUGCCAAUGCCGGUCCCAAGCCCGGAUAAAUGUGGAGGGGGCGG: the self-cleavage was 0.25.
Turning to CCGCCUAACACUGCCAAUGCCGGUCCCAAGCCCGGAUAAAUUUGGAGGGGGCGG, the self-cleavage turned out to be 0.15.
Consider CCGCCUAACACUGCCAAUGCCGGUCCCAAGCCCGGAUAAAUAUGGAGGGGGCGG, for which the self-cleavage is 0.35.
With CCGCCUAACACUGCCAAUGCCGGUCCCAAGCCCGGAUAAAUCUGGAGGGGGCGG, the self-cleavage was 0.2.
Regarding CCGCCUAAGACUGCCAAUGCCGGUCCCAAGCCCGGAUAAAUGUGGAGGGGGCGG, the self-cleavage came out at 0.79.
With CCGCCUAAAACUGCCAAUGCCGGUCCCAAGCCCGGAUAAAUGUGGAGGGGGCGG, the self-cleavage amounted to 0.42.
With CCGCCUAAUACUGCCAAUGCCGGUCCCAAGCCCGGAUAAAUGUGGAGGGGGCGG the figure was 0.78.
